Results taken from ChEMBL document CHEMBL4715736, “Identification of anticancer agents based on the thieno[2,3-b]pyridine and 1H-pyrazole molecular scaffolds” (2016).

What was measured:
Type in all cases: functional
OVCAR-3 [1] = test: Growth inhibition of human OVCAR-3 cells assessed as cell growth at 100 uM incubated for 48 hrs by sulforhodamine B assay relative to control; settings: read-out: Activity
NCI-H226 [2] = test: Growth inhibition of human NCI-H226 cells assessed as cell growth at 0.1 uM incubated for 48 hrs by sulforhodamine B assay relative to control; settings: read-out: Activity
K562 = test: Growth inhibition of human K562 cells assessed as cell growth at 0.01 uM incubated for 48 hrs by sulforhodamine B assay relative to control; settings: read-out: Activity
NCI-H522 = test: Growth inhibition of human NCI-H522 cells assessed as cell growth at 100 uM incubated for 48 hrs by sulforhodamine B assay relative to control; settings: read-out: Activity
COLO 205 = test: Growth inhibition of human COLO 205 cells incubated for 48 hrs by sulforhodamine B assay
Procedure, shortened: (§1)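 NCI Developmental Therapeutics Program NCI60 panel. Compounds that were active in the 10 µM one-dose screen went on to dose–response testing. Growth at each concentration is expressed relative to untreated control (100%). GI50 (concentration giving 50% of maximal inhibition of proliferation) and TGI (concentration giving total growth inhibition) were derived from the curves.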

SF-268 = test: Growth inhibition of human SF-268 cells assessed as cell growth at 100 uM incubated for 48 hrs by sulforhodamine B assay relative to control; settings: read-out: Activity
RXF 393 [3] = test: Growth inhibition of human RXF 393 cells assessed as cell growth at 1 uM incubated for 48 hrs by sulforhodamine B assay relative to control; settings: read-out: Activity
MDA-MB-468 = test: Growth inhibition of human MDA-MB-468 cells assessed as cell growth at 100 uM incubated for 48 hrs by sulforhodamine B assay relative to control; settings: read-out: Activity
M14 = test: Growth inhibition of human M14 cells assessed as cell growth at 100 uM incubated for 48 hrs by sulforhodamine B assay relative to control; settings: read-out: Activity
DU-145 = test: Growth inhibition of human DU-145 cells incubated for 48 hrs by sulforhodamine B assay; procedure, shortened: as §1
T47D = test: Growth inhibition of human T47D cells assessed as cell growth at 100 uM incubated for 48 hrs by sulforhodamine B assay relative to control; settings: read-out: Activity
UACC-62 = test: Growth inhibition of human UACC-62 cells incubated for 48 hrs by sulforhodamine B assay
Procedure, shortened: (§2)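 NCI DTP 60-line human tumour panel. Dose-response curves were run only for ligands active in the initial 10 µM screen. GI50 (concentration giving 50% of maximal inhibition of proliferation) and TGI (concentration giving total growth inhibition) were derived from these curves.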

MOLT-4 = test: Growth inhibition of human MOLT-4 cells assessed as cell growth at 100 uM incubated for 48 hrs by sulforhodamine B assay relative to control; settings: read-out: Activity
UO-31 [4] = test: Growth inhibition of human UO-31 cells assessed as cell growth at 100 uM incubated for 48 hrs by sulforhodamine B assay relative to control; settings: read-out: Activity
Hs-578T [5] = test: Growth inhibition of human Hs-578T cells assessed as cell growth at 1 uM incubated for 48 hrs by sulforhodamine B assay relative to control; settings: read-out: Activity
Hs-578T [6] = test: Growth inhibition of human Hs-578T cells assessed as cell growth at 0.1 uM incubated for 48 hrs by sulforhodamine B assay relative to control; settings: read-out: Activity
UO-31 [7] = test: Growth inhibition of human UO-31 cells incubated for 48 hrs by sulforhodamine B assay; procedure, shortened: as §2
PC-3 = test: Growth inhibition of human PC-3 cells incubated for 48 hrs by sulforhodamine B assay; procedure, shortened: as §2
SK-MEL-2 = test: Growth inhibition of human SK-MEL-2 cells assessed as cell growth at 1 uM incubated for 48 hrs by sulforhodamine B assay relative to control; settings: read-out: Activity
OVCAR-8 [8] = test: Growth inhibition of human OVCAR-8 cells assessed as cell growth at 0.1 uM incubated for 48 hrs by sulforhodamine B assay relative to control; settings: read-out: Activity
BT-549 = test: Growth inhibition of human BT-549 cells incubated for 48 hrs by sulforhodamine B assay; procedure, shortened: as §1
LOX IMVI = test: Growth inhibition of human LOX IMVI cells assessed as cell growth at 1 uM incubated for 48 hrs by sulforhodamine B assay relative to control; settings: read-out: Activity
TK-10 = test: Growth inhibition of human TK-10 cells incubated for 48 hrs by sulforhodamine B assay; procedure, shortened: as §2
A549 = test: Growth inhibition of human A549/ATCC cells assessed as cell growth at 1 uM incubated for 48 hrs by sulforhodamine B assay relative to control; settings: read-out: Activity; procedure, shortened: as §1
Malme-3M = test: Growth inhibition of human Malme-3M cells assessed as cell growth at 0.1 uM incubated for 48 hrs by sulforhodamine B assay relative to control; settings: read-out: Activity
OVCAR-8 [9] = test: Growth inhibition of human OVCAR-8 cells assessed as cell growth at 1 uM incubated for 48 hrs by sulforhodamine B assay relative to control; settings: read-out: Activity
NCI-H226 [10] = test: Growth inhibition of human NCI-H226 cells assessed as cell growth at 100 uM incubated for 48 hrs by sulforhodamine B assay relative to control; settings: read-out: Activity
NCI-H460 = test: Growth inhibition of human NCI-H460 cells assessed as cell growth at 0.01 uM incubated for 48 hrs by sulforhodamine B assay relative to control; settings: read-out: Activity
OVCAR-3 [11] = test: Growth inhibition of human OVCAR-3 cells assessed as cell growth at 0.1 uM incubated for 48 hrs by sulforhodamine B assay relative to control; settings: read-out: Activity
NCI-H23 = test: Growth inhibition of human NCI-H23 cells incubated for 48 hrs by sulforhodamine B assay
Procedure, shortened: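 NCI60 panel at the NCI Developmental Therapeutics Program. Only compounds active in the 10 µM screen went to dose-response testing. GI50, the concentration giving 50% of maximal inhibition of proliferation, and TGI, the concentration giving total growth inhibition, were derived from the dose-response curves.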

RXF 393 [12] = test: Growth inhibition of human RXF 393 cells assessed as cell growth at 0.1 uM incubated for 48 hrs by sulforhodamine B assay relative to control; settings: read-out: Activity
UO-31 [13] = test: Growth inhibition of human UO-31 cells assessed as cell growth at 0.1 uM incubated for 48 hrs by sulforhodamine B assay relative to control; settings: read-out: Activity
[14] = read-out: LC50 (the source's name)

CN1CCc2nc3sc(C(N)=O)c(N)c3c(-c3cccs3)c2C1
growth at 100 µM (OVCAR-3 [1]): -8% | growth at 0.1 µM (NCI-H226 [2]): 89% | growth at 0.01 µM (K562): 96% | growth at 100 µM (NCI-H522): -26% | GI50 (COLO 205): 1.43 µM | LC50 (concentration killing 50% of cells) (COLO 205): 9.35 µM | TGI (COLO 205): 3.66 µM | growth at 100 µM (SF-268): 2% | growth at 1 µM (RXF 393 [3]): 55% | growth at 100 µM (MDA-MB-468): -59% | growth at 100 µM (M14): -27% | GI50 (DU-145): 3.91 µM | TGI (DU-145): 86.9 µM | CC50 (DU-145; [14]): > 100 µM | growth at 100 µM (T47D): 2% | GI50 (UACC-62): 2.38 µM | LC50 (UACC-62): 72.2 µM | TGI (UACC-62): 6.56 µM | growth at 100 µM (MOLT-4): -4% | growth at 100 µM (UO-31 [4]): 6% | growth at 1 µM (Hs-578T [5]): 91% | growth at 0.1 µM (Hs-578T [6]): 92% | GI50 (UO-31 [7]): 3.47 µM | TGI (UO-31 [7]): > 100 µM | CC50 (UO-31 [7]; [14]): > 100 µM | GI50 (PC-3): 4.58 µM | TGI (PC-3): > 100 µM | CC50 (PC-3; [14]): > 100 µM | growth at 1 µM (SK-MEL-2): 108% | growth at 0.1 µM (OVCAR-8 [8]): 96% | GI50 (BT-549): 3.26 µM | TGI (BT-549): 35.5 µM | CC50 (BT-549; [14]): > 100 µM | growth at 1 µM (LOX IMVI): 56% | GI50 (TK-10): 3.32 µM | TGI (TK-10): 13.1 µM | CC50 (TK-10; [14]): > 100 µM | growth at 1 µM (A549): 91% | growth at 0.1 µM (Malme-3M): 111% | growth at 1 µM (OVCAR-8 [9]): 82% | growth at 100 µM (NCI-H226 [10]): 14% | growth at 0.01 µM (NCI-H460): 109% | growth at 0.1 µM (OVCAR-3 [11]): 99% | GI50 (NCI-H23): 2.87 µM | LC50 (50% lethal concentration) (NCI-H23): > 100 µM | TGI (NCI-H23): 12.6 µM | growth at 0.1 µM (RXF 393 [12]): 85% | growth at 0.1 µM (UO-31 [13]): 102%
